According to ChEMBL document CHEMBL3779833, “Hydroxyurea derivatives of irofulven with improved antitumor efficacy” (Bioorg Med Chem Lett, 2016):
The source made the active and inactive calls. No cut-off for these calls is given here.

What was measured:
[1] = Cytotoxicity against human CHRF-288-11 cells after 48 hrs by trypan blue exclusion assay; format: cell-based
Method in brief: (§1)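 Cells exposed to drug for 48 h; growth measured by trypan blue exclusion. IC50 is the concentration giving 50% growth inhibition; values reported in nM.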

A498 = test: Cytotoxicity against human A498 cells after 48 hrs by sulforhodamine B assay; format: functional, cell-based; conditions: A498, 48 h
MCF7 = test: Cytotoxicity against human MCF7 cells after 48 hrs by sulforhodamine B assay; format: functional, cell-based; conditions: MCF7, 48 h
EKVX = test: Cytotoxicity against human EKVX cells after 48 hrs by sulforhodamine B assay; format: functional, cell-based
NCI-H226 = test: Cytotoxicity against human NCI-H226 cells after 48 hrs by sulforhodamine B assay; format: functional, cell-based; conditions: NCI-H226, 48 h
M14 = test: Cytotoxicity against human M14 cells after 48 hrs by sulforhodamine B assay; format: functional, cell-based; conditions: M14, 48 h
[2] = Cytotoxicity against human BT549 cells after 48 hrs by sulforhodamine B assay; format: functional, cell-based; conditions: BT-549, 48 h
[3] = Cytotoxicity against human SF295 cells after 48 hrs by sulforhodamine B assay; format: functional, cell-based; conditions: SF-295, 48 h
[4] = Cytotoxicity against human SF539 cells after 48 hrs by sulforhodamine B assay; format: functional, cell-based; conditions: SF-539, 48 h
[5] = Cytotoxicity against human RXF393 cells after 48 hrs by sulforhodamine B assay; format: functional, cell-based; conditions: RXF 393, 48 h
[6] = Cytotoxicity against human OVCAR5 cells after 48 hrs by sulforhodamine B assay; format: functional, cell-based; conditions: OVCAR-5, 48 h
KM12 = test: Cytotoxicity against human KM12 cells after 48 hrs by sulforhodamine B assay; format: functional, cell-based; conditions: KM12, 48 h
[7] = Cytotoxicity against human UACC257 cells after 48 hrs by sulforhodamine B assay; format: functional, cell-based; conditions: UACC-257, 48 h
ACHN = test: Cytotoxicity against human ACHN cells after 48 hrs by sulforhodamine B assay; format: functional, cell-based
SK-MEL-5 = test: Cytotoxicity against human SK-MEL-5 cells after 48 hrs by sulforhodamine B assay; format: functional, cell-based; conditions: SK-MEL-5, 48 h
HT-29 = test: Cytotoxicity against human HT-29 cells after 48 hrs by sulforhodamine B assay; format: functional, cell-based; conditions: HT-29, 48 h
[8] = Cytotoxicity against human HOP62 cells after 48 hrs by sulforhodamine B assay; format: functional, cell-based; conditions: HOP-62, 48 h
[9] = Cytotoxicity against human SF268 cells after 48 hrs by sulforhodamine B assay; format: functional, cell-based; conditions: SF-268, 48 h
[10] = Cytotoxicity against human Caki1 cells after 48 hrs by sulforhodamine B assay; format: functional, cell-based; conditions: CAKI-1, 48 h
SK-MEL-28 = test: Cytotoxicity against human SK-MEL-28 cells after 48 hrs by sulforhodamine B assay; format: functional, cell-based; conditions: SK-MEL-28, 48 h
[11] = Cytotoxicity against human OVCAR4 cells after 48 hrs by sulforhodamine B assay; format: functional, cell-based; conditions: OVCAR-4, 48 h
[12] = Cytotoxicity against human OVCAR3 cells after 48 hrs by sulforhodamine B assay; format: functional, cell-based; conditions: OVCAR-3, 48 h
[13] = Cytotoxicity against human HCT116 cells after 48 hrs by sulforhodamine B assay; format: functional, cell-based; conditions: HCT-116, 48 h
SN12C = test: Cytotoxicity against human SN12C cells after 48 hrs by sulforhodamine B assay; format: functional, cell-based
786-0 = test: Cytotoxicity against human 786-0 cells after 48 hrs by sulforhodamine B assay; format: functional, cell-based; conditions: 786-0, 48 h
[14] = Cytotoxicity against human OVCAR8 cells after 48 hrs by sulforhodamine B assay; format: functional, cell-based; conditions: OVCAR-8, 48 h
Malme-3M = test: Cytotoxicity against human MALME-3M cells after 48 hrs by sulforhodamine B assay; format: functional, cell-based
[15] = Cytotoxicity against human PC3 cells after 48 hrs by sulforhodamine B assay; format: functional, cell-based; conditions: PC-3, 48 h
[16] = Cytotoxicity against human Hs 578T cells after 48 hrs by sulforhodamine B assay; format: functional, cell-based
MV522 = test: Antitumor activity against human MV522 cells xenografted in Balb/c nu/nu mouse assessed as inhibition of tumor growth at 10 mg/kg, ip administered thrice a week for 3 weeks; format: functional, organism-based
Method in brief: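 MV522 tumour xenografts in Balb/c nu/nu mice; drugs given intraperitoneally 3 times a week for 3 consecutive weeks at 10 mg/kg, the dose compared across agents; N = 8 per group.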

[17] = Cytotoxicity against human SW620 cells after 48 hrs by sulforhodamine B assay; format: functional, cell-based; conditions: SW-620, 48 h
[18] = Cytotoxicity against human HOP92 cells after 48 hrs by sulforhodamine B assay; format: functional, cell-based; conditions: HOP-92, 48 h
[19] = Cytotoxicity against human MV522 cells after 48 hrs by trypan blue exclusion assay; format: functional, cell-based; conditions: MV522, 48 h; method in brief: as §1
[20] = Cytotoxicity against human COLO205 cells after 48 hrs by sulforhodamine B assay; format: functional, cell-based; conditions: COLO 205, 48 h
T47D = test: Cytotoxicity against human T47D cells after 48 hrs by sulforhodamine B assay; format: functional, cell-based
NCI-H322M = test: Cytotoxicity against human NCI-H322M cells after 48 hrs by sulforhodamine B assay; format: functional, cell-based
[21] = Cytotoxicity against human IGROV1 cells after 48 hrs by sulforhodamine B assay; format: functional, cell-based; conditions: IGROV-1, 48 h
[22] = Selectivity index, ratio of IC50 for human CHRF-288-11 cells to IC50 for human MV522 cells; format: functional
Method in brief: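 Ratio of the IC50 in megakaryocytic CHRF 288-11 (non-target) cells to the IC50 in MV522 adenocarcinoma (target) cells.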

[23] = Cytotoxicity against human SKOV3 cells after 48 hrs by sulforhodamine B assay; format: functional, cell-based; conditions: SK-OV-3, 48 h
U-251 = test: Cytotoxicity against human U251 cells after 48 hrs by sulforhodamine B assay; format: functional, cell-based; conditions: U-251, 48 h
[24] = Cytotoxicity against human HCC2998 cells after 48 hrs by sulforhodamine B assay; format: functional, cell-based; conditions: HCC 2998, 48 h
[25] = Cytotoxicity against human TK10 cells after 48 hrs by sulforhodamine B assay; format: functional, cell-based; conditions: TK-10, 48 h
SK-MEL-2 = test: Cytotoxicity against human SK-MEL-2 cells after 48 hrs by sulforhodamine B assay; format: functional, cell-based; conditions: SK-MEL-2, 48 h
[26] = Cytotoxicity against human NCI-ADR-RES cells after 48 hrs by sulforhodamine B assay; format: functional, cell-based
[27] = Cytotoxicity against human LOXIMVI cells after 48 hrs by sulforhodamine B assay; format: functional, cell-based; conditions: LOX IMVI
[28] = Cytotoxicity against human HCT15 cells after 48 hrs by sulforhodamine B assay; format: functional, cell-based; conditions: HCT-15, 48 h
[29] = Cytotoxicity against human SNB75 cells after 48 hrs by sulforhodamine B assay; format: functional, cell-based; conditions: SNB-75, 48 h
MDA-MB-435 = test: Cytotoxicity against human MDA-MB-435 cells after 48 hrs by sulforhodamine B assay; format: functional, cell-based; conditions: MDA-MB-435, 48 h
NCI-H522 = test: Cytotoxicity against human NCI-H522 cells after 48 hrs by sulforhodamine B assay; format: functional, cell-based; conditions: NCI-H522, 48 h
MDA-MB-231 = test: Cytotoxicity against human MDA-MB-231 cells after 48 hrs by sulforhodamine B assay; format: functional, cell-based; conditions: MDA-MB-231, 48 h
[30] = Cytotoxicity against human UO31 cells after 48 hrs by sulforhodamine B assay; format: functional, cell-based; conditions: UO-31, 48 h
[31] = Cytotoxicity against human SNB19 cells after 48 hrs by sulforhodamine B assay; format: functional, cell-based; conditions: SNB-19, 48 h
NCI-H460 = test: Cytotoxicity against human NCI-H460 cells after 48 hrs by sulforhodamine B assay; format: functional, cell-based; conditions: NCI-H460, 48 h, read-out: pIC50 (converted)
A549 = test: Cytotoxicity against human A549 cells after 48 hrs by sulforhodamine B assay; format: functional, cell-based; conditions: A549, 48 h, read-out: pIC50 (converted)
[32] = Cytotoxicity against human DU145 cells after 48 hrs by sulforhodamine B assay; format: functional, cell-based; conditions: DU-145, 48 h, read-out: pIC50 (converted)
NCI-H23 = test: Cytotoxicity against human NCI-H23 cells after 48 hrs by sulforhodamine B assay; format: functional, cell-based; conditions: NCI-H23, 48 h

For `CC(=O)ON(CC1=C(C)C=C2C(=O)[C@](C)(O)C3(CC3)C(C)=C21)C(N)=O`, which IC50 [1] is on record?
Its IC50 is 1900 nM.

What does the source list for `CC1=C(CN(O)C(N)=O)C2=C(C)C3(CC3)[C@@](C)(O)C(=O)C2=C1` [LP-184]?
IC50 (A498): 31.6 nM; IC50 (MCF7): 1260 nM; IC50 (EKVX): 316 nM; IC50 (NCI-H226): 200 nM; IC50 (M14): 200 nM; IC50 [2]: 158 nM; IC50 [3]: 50.1 nM; IC50 [4]: 20 nM; IC50 [5]: 15.8 nM; IC50 [6]: 25.1 nM; IC50 (KM12): 398 nM; IC50 [7]: 251 nM; IC50 (ACHN): 31.6 nM; IC50 (SK-MEL-5): 63.1 nM; IC50 (HT-29): 126 nM; IC50 [8]: 25.1 nM; IC50 [9]: 20 nM; IC50 [10]: 50.1 nM; IC50 (SK-MEL-28): 126 nM; IC50 [11]: 100 nM; IC50 [1]: 8800 nM; IC50 [12]: 50.1 nM; IC50 [13]: 158 nM; IC50 (SN12C): 316 nM; IC50 (786-0): 126 nM; IC50 [14]: 316 nM; IC50 (Malme-3M): 126 nM; IC50 [15]: 398 nM; IC50 [16]: 501 nM; TGI (MV522): Active; IC50 [17]: 15800 nM; IC50 [18]: 39.8 nM; IC50 [19]: 210 nM; IC50 [20]: 25.1 nM; IC50 (T47D): 63.1 nM; IC50 (NCI-H322M): 100 nM; IC50 [21]: 25.1 nM; Ratio IC50 [22]: 41.9; IC50 [23]: 316 nM; IC50 (U-251): 126 nM; IC50 [24]: 12.6 nM; IC50 [25]: 31.6 nM; IC50 (SK-MEL-2): 398 nM; IC50 [26]: 158 nM; IC50 [27]: 316 nM; IC50 [28]: 126 nM; IC50 [29]: 31.6 nM; IC50 (MDA-MB-435): 398 nM; IC50 (NCI-H522): 1000 nM; IC50 (MDA-MB-231): 251 nM; IC50 [30]: 25.1 nM; IC50 [31]: 126 nM; IC50 (NCI-H460): < 10 nM; IC50 (A549): < 10 nM; IC50 [32]: < 10 nM; IC50 (NCI-H23): 15.8 nM
